Results taken from ChEMBL document CHEMBL1123841, “3-Carbonylacrylic derivatives as potential antimicrobial agents. Correlations between activity and reactivity toward cysteine” (J Med Chem, 1987).
≈ marks a conversion by molar mass, not a printed value.

Tested on: not listed separately
Test: Partition coefficient (logP)
Format: physicochemical
Conditions: octanol/water
In short: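 Octanol/water partition coefficient: some values measured experimentally by a standard literature procedure, with P = C_oct/C_H2O(1−α) correcting for ionization (α); the remaining values calculated by the method of Leo et al.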

Row | Structure (SMILES) | logP
1 | CCCCCCCC(=O)/C(C)=C(/C)C(=O)O | 2.4
2 | Cc1ccc(C(=O)/C=C/C(=O)O)cc1 | 2.44
3 | C/C(=C/C(=O)c1ccc(C)cc1)C(=O)O | 2.19
4 | COC(=O)/C=C/C(=O)c1cccnc1 | 0.56
5 | CCCCCCCCCCCC(=O)/C(C)=C(/C)C(=O)O | 4.4
6 | COC(=O)/C=C/C(=O)c1ccc(C)cc1 | 2.74
7 | O=C(O)/C=C/C(=O)c1cccnc1 | 0.26
8 | O=C(O)/C=C/C(=O)c1ccc(-c2ccccc2)cc1 | 3.9
9 | CCCCC(=O)/C(C)=C(/C)C(=O)O | 0.9

Other lines, results leading:

Row | logP | Structure (SMILES)
10 | 2.94 | C/C(=C\C(=O)O)C(=O)c1ccc(C)cc1
11 | 2.44 | C/C(=C\C(=O)O)C(=O)c1ccccc1
12 | 1.94 | O=C(O)/C=C/C(=O)c1ccccc1
13 | 2.19 | C/C(=C/C(=O)O)C(=O)c1ccc(C)cc1
14 | 1.69 | C/C(=C/C(=O)O)C(=O)c1ccccc1
15 | 2.94 | C/C(=C\C(=O)c1ccc(C)cc1)C(=O)O
16 | 1.49 | COC(=O)/C=C\C(=O)c1ccccc1
17 | 2.24 | COC(=O)/C=C/C(=O)c1ccccc1

Tested on: Staphylococcus aureus
Test: Antimicrobial activity against Staphylococcus aureus(ATCC 6538) was determined
Format: functional
Conditions: not given
In short: (§1)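 MIC determined by serial dilution in liquid medium; values expressed as micromoles/milliliter.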

Row | Structure (SMILES) | MIC [µM]
18 | Cc1ccc(C(=O)/C=C/C(=O)O)cc1 | 1000 (≈ 190 µg/mL)
19 | C/C(=C/C(=O)c1ccc(C)cc1)C(=O)O | 15000 (≈ 3060 µg/mL)
20 | COC(=O)/C=C/C(=O)c1cccnc1 | 160 (≈ 30.6 µg/mL)
21 | COC(=O)/C=C/C(=O)c1ccc(C)cc1 | 50 (≈ 10.2 µg/mL)
22 | O=C(O)/C=C/C(=O)c1cccnc1 | 1000 (≈ 177 µg/mL)
23 | O=C(O)/C=C/C(=O)c1ccc(-c2ccccc2)cc1 | 80 (≈ 20.2 µg/mL)

Other lines, results leading:

Row | MIC [µM] | Structure (SMILES)
24 | 15000 (≈ 3060 µg/mL) | C/C(=C\C(=O)O)C(=O)c1ccc(C)cc1
25 | 18000 (≈ 3420 µg/mL) | C/C(=C\C(=O)O)C(=O)c1ccccc1
26 | 1260 (≈ 222 µg/mL) | O=C(O)/C=C/C(=O)c1ccccc1
27 | > 15000 | C/C(=C/C(=O)O)C(=O)c1ccc(C)cc1
28 | > 16000 | C/C(=C/C(=O)O)C(=O)c1ccccc1
29 | 16000 (≈ 3270 µg/mL) | C/C(=C\C(=O)c1ccc(C)cc1)C(=O)O
30 | 40 (≈ 7.61 µg/mL) | COC(=O)/C=C\C(=O)c1ccccc1
31 | 40 (≈ 7.61 µg/mL) | COC(=O)/C=C/C(=O)c1ccccc1

Tested on: Streptococcus pyogenes
Test: Antimicrobial activity against Streptococcus pyogenes A(IVM P 134) was determined
Format: functional
Conditions: not given
In short: as §1

Row | Structure (SMILES) | MIC [µM]
32 | CCCCCCCC(=O)/C(C)=C(/C)C(=O)O | 320 (≈ 72.4 µg/mL)
33 | Cc1ccc(C(=O)/C=C/C(=O)O)cc1 | 13 (≈ 2.47 µg/mL)
34 | C/C(=C/C(=O)c1ccc(C)cc1)C(=O)O | 2000 (≈ 408 µg/mL)
35 | COC(=O)/C=C/C(=O)c1cccnc1 | 42 (≈ 8.03 µg/mL)
36 | CCCCCCCCCCCC(=O)/C(C)=C(/C)C(=O)O | 10 (≈ 2.82 µg/mL)
37 | COC(=O)/C=C/C(=O)c1ccc(C)cc1 | 24 (≈ 4.9 µg/mL)
38 | O=C(O)/C=C/C(=O)c1cccnc1 | 50 (≈ 8.86 µg/mL)
39 | O=C(O)/C=C/C(=O)c1ccc(-c2ccccc2)cc1 | 6 (≈ 1.51 µg/mL)
40 | CCCCC(=O)/C(C)=C(/C)C(=O)O | 3800 (≈ 700 µg/mL)

Other lines, results leading:

Row | MIC [µM] | Structure (SMILES)
41 | 2000 (≈ 380 µg/mL) | C/C(=C\C(=O)O)C(=O)c1ccccc1
42 | 30 (≈ 5.29 µg/mL) | O=C(O)/C=C/C(=O)c1ccccc1
43 | 2000 (≈ 408 µg/mL) | C/C(=C/C(=O)O)C(=O)c1ccc(C)cc1
44 | 2200 (≈ 418 µg/mL) | C/C(=C/C(=O)O)C(=O)c1ccccc1
45 | 2000 (≈ 408 µg/mL) | C/C(=C\C(=O)c1ccc(C)cc1)C(=O)O
46 | 3 (≈ 0.571 µg/mL) | COC(=O)/C=C\C(=O)c1ccccc1
47 | 10 (≈ 1.9 µg/mL) | COC(=O)/C=C/C(=O)c1ccccc1

Tested on: Microsporum canis
Test: Antimicrobial activity against Microsporum canis(ATCC 11621) was determined
Format: functional
Conditions: not given
In short: as §1

Row | Structure (SMILES) | MIC [µM]
48 | Cc1ccc(C(=O)/C=C/C(=O)O)cc1 | 1000 (≈ 190 µg/mL)
49 | C/C(=C/C(=O)c1ccc(C)cc1)C(=O)O | 3200 (≈ 654 µg/mL)
50 | COC(=O)/C=C/C(=O)c1cccnc1 | 5 (≈ 0.956 µg/mL)
51 | COC(=O)/C=C/C(=O)c1ccc(C)cc1 | 50 (≈ 10.2 µg/mL)

Results, then the molecule that gave them:

Row | MIC [µM] | Structure (SMILES)
52 | 3200 (≈ 654 µg/mL) | C/C(=C\C(=O)O)C(=O)c1ccc(C)cc1
53 | 1000 (≈ 176 µg/mL) | O=C(O)/C=C/C(=O)c1ccccc1
54 | 3200 (≈ 654 µg/mL) | C/C(=C/C(=O)O)C(=O)c1ccc(C)cc1
55 | 16000 (≈ 3040 µg/mL) | C/C(=C/C(=O)O)C(=O)c1ccccc1
56 | 1200 (≈ 245 µg/mL) | C/C(=C\C(=O)c1ccc(C)cc1)C(=O)O
57 | < 2 | COC(=O)/C=C\C(=O)c1ccccc1
58 | 2.6 (≈ 0.495 µg/mL) | COC(=O)/C=C/C(=O)c1ccccc1
